Laboratory results reported in ChEMBL document CHEMBL1121371, “Antihypertensive 5,6-diarylpyridazin-3-ones” (1980).
Where “and” joins values, the source holds several entries; their conditions need not be identical. Equal values may be shown once.

Assays:
[1] = test system: Rattus norvegicus; assay: Antihypertensive activity in spontaneously hypertensive rats was measured as average blood pressure at 100 mg/kg, p.o. after 24 hours of postdose-1.; format: functional; conditions: route oral
Procedure, shortened: (§1)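 Spontaneously hypertensive rats aged 12 to 16 weeks, in groups of five with systolic pressure of 170 mmHg or more. Oral dosing as a solution or suspension in 0.25% methylcellulose, 5 mL/kg, with a vehicle control group. Tail-cuff systolic pressure was read predose and 4 and 24 h after each of two doses. Values were compared with predose by Student's t test.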

[2] = test system: Rattus norvegicus; assay: Antihypertensive activity in spontaneously hypertensive rats was measured as average blood pressure at 100 mg/kg, po after 24 hours of postdose-2; format: functional; procedure, shortened: as §1
[3] = test system: Rattus norvegicus; assay: Antihypertensive activity in spontaneously hypertensive rats was measured as average blood pressure at 100 mg/kg, p.o. after 4 hours of postdose-2; format: functional; conditions: route oral; procedure, shortened: as §1
[4] = test system: Rattus norvegicus; assay: Antihypertensive activity in spontaneously hypertensive rats was measured as average blood pressure at 100 mg/kg, p.o. before predose; format: functional; conditions: route oral; procedure, shortened: as §1
[5] = test system: Rattus norvegicus; assay: Antihypertensive activity in spontaneously hypertensive rats was measured as average blood pressure at 100 mg/kg, p.o. after 4 hours of postdose-1.; format: functional; conditions: route oral; procedure, shortened: as §1
[6] = test system: Rattus norvegicus; assay: Antihypertensive activity in spontaneously hypertensive rats was measured as average blood pressure at 100 mg/kg, p.o. after 4 hours of postdose-1; format: functional; conditions: route oral; procedure, shortened: as §1
[7] = test system: Rattus norvegicus; assay: Antihypertensive activity in spontaneously hypertensive rats was measured as increase in heart rate at 100 mg/kg peroral dose; (+)=increased heart rate; format: functional, organism-based; design: dose 100 mg/kg
[8] = test system: Rattus norvegicus; assay: Antihypertensive activity in spontaneously hypertensive rats was measured as average blood pressure at 30 mg/kg, p.o. after 4 hours of postdose-2; format: functional; conditions: route oral; procedure, shortened: as §1
[9] = test system: Rattus norvegicus; assay: Antihypertensive activity in spontaneously hypertensive rats was measured as average blood pressure at 30 mg/kg, po after 4 hours of postdose-1.; format: functional; procedure, shortened: as §1
[10] = test system: Rattus norvegicus; assay: Antihypertensive activity in spontaneously hypertensive rats was measured as average blood pressure at 30 mg/kg, p.o. after 24 hours of postdose-1; format: functional; conditions: route oral; procedure, shortened: as §1
[11] = test system: Rattus norvegicus; assay: Antihypertensive activity in spontaneously hypertensive rats was measured as average blood pressure at 30 mg/kg, p.o. after 24 hours of postdose-2; format: functional; conditions: route oral; procedure, shortened: as §1
[12] = test system: Rattus norvegicus; assay: Antihypertensive activity in spontaneously hypertensive rats was measured as average blood pressure at 30 mg/kg, p.o. before predose; format: functional; conditions: route oral; procedure, shortened: as §1
[13] = test system: Rattus norvegicus; assay: Antihypertensive activity in spontaneously hypertensive rats was measured as average blood pressure at 50 mg/kg, p.o. before predose; format: functional; conditions: route oral; procedure, shortened: as §1
[14] = test system: Rattus norvegicus; assay: Antihypertensive activity in spontaneously hypertensive rats was measured as average blood pressure at 25 mg/kg, p.o. after 4 hours of postdose-2; format: functional; conditions: route oral; procedure, shortened: as §1
[15] = test system: Rattus norvegicus; assay: Antihypertensive activity in spontaneously hypertensive rats was measured as average blood pressure at 50 mg/kg, p.o. after 24 hours of postdose-2; format: functional; conditions: route oral; procedure, shortened: as §1
[16] = test system: Rattus norvegicus; assay: Antihypertensive activity in spontaneously hypertensive rats was measured as average blood pressure at 50 mg/kg, p.o. after 24 hours of postdose-1; format: functional; conditions: route oral; procedure, shortened: as §1
[17] = test system: Rattus norvegicus; assay: Antihypertensive activity in spontaneously hypertensive rats was measured as average blood pressure at 25 mg/kg, p.o. after 24 hours of postdose-2; format: functional; conditions: route oral; procedure, shortened: as §1
[18] = test system: Rattus norvegicus; assay: Antihypertensive activity in spontaneously hypertensive rats was measured as average blood pressure at 50 mg/kg, p.o. after 4 hours of postdose-2; format: functional; conditions: route oral; procedure, shortened: as §1
[19] = test system: Rattus norvegicus; assay: Antihypertensive activity in spontaneously hypertensive rats was measured as average blood pressure at 25 mg/kg, p.o. before predose; format: functional; conditions: route oral; procedure, shortened: as §1
[20] = test system: Rattus norvegicus; assay: Antihypertensive activity in spontaneously hypertensive rats was measured as average blood pressure at 25 mg/kg, p.o. after 24 hours of postdose-1; format: functional; conditions: route oral; procedure, shortened: as §1
[21] = test system: Rattus norvegicus; assay: Antihypertensive activity in spontaneously hypertensive rats was measured as average blood pressure at 25 mg/kg, po after 4 hours of postdose-1; format: functional; procedure, shortened: as §1
[22] = test system: Rattus norvegicus; assay: Antihypertensive activity in spontaneously hypertensive rats was measured as average blood pressure at 50 mg/kg, p.o. after 4 hours of postdose-1; format: functional; conditions: route oral; procedure, shortened: as §1
[23] = test system: Rattus norvegicus; assay: Antihypertensive activity in spontaneously hypertensive rats was measured as average blood pressure at 25 mg/kg, p.o. after 4 hours of postdose-1.; format: functional; conditions: route oral; procedure, shortened: as §1

SMILES	BP [1] [mmHg]	BP [2] [mmHg]	BP [3] [mmHg]	BP [4] [mmHg]	BP [5] [mmHg]	BP [6] [mmHg]	further results
CC(=O)c1c(-c2ccc(Cl)cc2)c(-c2ccc(Cl)cc2)nn(CCN(C)C)c1=O.Cl	170	184	160	205	200	–	–
CC(=O)c1c(-c2ccc(Cl)cc2)c(-c2ccc(Cl)cc2)nn(C(C)CO)c1=O (configuration not stated)	174	201	191	212	–	186	–
CC(=O)c1c(-c2ccc(Cl)cc2)c(-c2ccc(Cl)cc2)nn(CCN(C)C)c1=O [listing 1 of 2 here]	–	–	–	–	–	–	Heart rate [7]: increased heart rate
CC(=O)c1c(-c2ccc(Cl)cc2)c(-c2ccc(Cl)cc2)nn(CCN(C)C)c1=O [listing 2 of 2 here]	179	144	155	201	182	–	BP [8]: 167 mmHg; BP [9]: 182 mmHg; BP [10]: 164 mmHg; BP [11]: 193 mmHg; BP [12]: 199 mmHg
CC(=O)c1c(-c2ccc(Cl)cc2)c(-c2ccc(Cl)cc2)nn(CCN2CCOCC2)c1=O	–	–	–	–	230	140	BP ([1]; 100 mg/kg): 201 mmHg and 161 mmHg; BP ([2]; 100 mg/kg): 222 mmHg and 177 mmHg; BP ([3]; 100 mg/kg): 199 mmHg and 146 mmHg; BP ([4]; 100 mg/kg): 239 mmHg and 201 mmHg
N=C(N)NCCN1CCCCCCC1 [GUANETHIDINE]	–	–	–	–	–	–	BP [13]: 187 mmHg; BP [14]: 163 mmHg; BP [15]: 146 mmHg; BP [16]: 166 mmHg; BP [17]: 183 mmHg; BP [18]: 138 mmHg; BP [19]: 194 mmHg; BP [20]: 181 mmHg; BP [21]: 163 mmHg; BP [22]: 154 mmHg
CCOC(=O)N1CCN(CCn2nc(-c3ccc(Cl)cc3)c(-c3ccc(Cl)cc3)c(C(C)=O)c2=O)CC1	182	183	151	200	186	–	–
C[C@](N)(Cc1ccc(O)c(O)c1)C(=O)O [METHYLDOPA]	174	166	155	178	–	161	–
CC(=O)c1c(-c2ccc(Cl)cc2)c(-c2ccc(Cl)cc2)nn(CCNC(C)C)c1=O	181	176	143	216	211	–	–
Br.CC(=O)c1c(-c2ccc(Cl)cc2)c(-c2ccc(Cl)cc2)nn(CCN)c1=O	–	–	–	–	–	–	BP [14]: 177 mmHg; BP [17]: 183 mmHg; BP [19]: 194 mmHg; BP [23]: 184 mmHg; BP [20]: 162 mmHg
